Measurements reported in ChEMBL document CHEMBL4196050, “Design, synthesis, and biological evaluation of compounds with a new scaffold as anti-neuroinflammatory agents for the treatment of Alzheimer's disease” (Eur J Med Chem, 2018).
Active and inactive are the calls of the source. No cut-off for these calls is given here.

How the values were obtained:
[1] = test system: BV-2; assay: Antineuroinflammatory activity in mouse BV2 cells assessed as inhibition of LPS-induced NO production pretreated for 30 mins followed by LPS stimulation and measured after 24 hrs by Griess assay; type: functional, cell-based
Method in brief: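 BV2 microglia plated at 4 × 10⁵ cells/mL and grown 48 h, then medium replaced. Compounds at various concentrations given 30 min before LPS; incubated 24 h at 37 °C. Equal volume of Griess reagent added to medium, 10 min at room temperature, absorbance read at 540 nm. % inhibition = (F_L − F_C)/(F_L − F₀) × 100. IC50 by nonlinear regression, ≥3 independent experiments, mean SEM.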

[2] = test system: BV-2; assay: Antineuroinflammatory activity in mouse BV2 cells assessed as inhibition of LPS-induced TNFalpha production after 24 hrs by ELISA; type: functional, cell-based; conditions: BV-2, 24 h
Method in brief: (§1)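 BV2 cells plated at 4 × 10⁵ cells/mL, grown 48 h, medium replaced with DMEM. Compound added first, then LPS; incubated 24 h at 37 °C. TNF-α or IL-1β in culture medium measured by ELISA. % inhibition = (F_L − F_C)/(F_L − F₀) × 100 against LPS-only and unstimulated cells. IC50 by nonlinear regression of ≥3 independent experiments, mean SEM.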

[3] = test system: BV-2; assay: Antineuroinflammatory activity in mouse BV2 cells assessed as inhibition of LPS-induced IL-1beta production after 24 hrs by ELISA; type: functional, cell-based; conditions: BV-2, 24 h; method in brief: as §1
[4] = Permeability of the compound after 10 hrs by PAMPA; type: ADME; conditions: read-out: permeability
Method in brief: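 PAMPA-BBB: filter coated with porcine brain lipid in dodecane (20 mg/mL); acceptor PBS/EtOH (7:3). DMSO stocks (5 mg/mL) diluted 50-fold in PBS/EtOH into donor wells. Sandwich left 10 h at 25 °C; acceptor concentration read by UV plate reader. Pe from volumes, filter area, time and acceptor/equilibrium absorbance. Means SD of ≥3 experiments; Pe > 4.7 × 10⁻⁶ cm/s taken as BBB-permeable.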

[5] = test system: BV-2; assay: Antineuroinflammatory activity in mouse BV2 cells assessed as inhibition of LPS-induced iNOS production pretreated for 30 mins followed by LPS stimulation for 16 hrs by Western blot analysis; type: functional, cell-based
[6] = target: T1, NF-kappa-B inhibitor alpha (Mus musculus) (UniProt Q9Z1E3); assay: Inhibition of LPS-induced IkappaBalpha phosphorylation in mouse BV2 cells up to 10 uM preincubated for 30 mins followed by LPS-stimulation for 16 hrs by Western blot analysis; type: cell-based
T1 sequence (whole entry): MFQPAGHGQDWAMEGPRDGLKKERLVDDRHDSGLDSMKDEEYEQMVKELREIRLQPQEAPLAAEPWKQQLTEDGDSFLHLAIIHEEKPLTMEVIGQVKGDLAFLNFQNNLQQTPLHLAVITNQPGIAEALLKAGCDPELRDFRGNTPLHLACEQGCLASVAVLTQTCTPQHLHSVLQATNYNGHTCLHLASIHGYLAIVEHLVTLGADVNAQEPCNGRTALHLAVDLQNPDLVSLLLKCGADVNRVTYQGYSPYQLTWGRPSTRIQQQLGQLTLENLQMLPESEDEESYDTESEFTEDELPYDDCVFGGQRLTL
Method in brief: (§2)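 BV2 cells in 6-well plates, with or without compound 30 min, then with or without LPS for 16 h. Lysed in RIPA with protease and phosphatase inhibitors; cytoplasmic and nuclear fractions separated; protein by BCA. Run on 10% SDS-PAGE, PVDF, milk/TBST block 2 h, primary antibody 4 °C overnight, secondary 2 h at room temperature, chemiluminescence. Phospho-ERK1/2 (Thr202/Tyr204), p38 (Thr180/Tyr182), JNK (Thr183/Tyr185), IκBα (Ser32); GAPDH and Lamin B references. Three independent experiments.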

[7] = target: Transcription factor p65 (Mus musculus) (UniProt Q04207); assay: Inhibition of LPS-induced p65 translocation from cytoplasm to nucleus in mouse BV2 cells up to 10 uM preincubated for 30 mins followed by LPS-stimulation for 16 hrs by Western blot analysis; type: cell-based; method in brief: as §2
[8] = target: Mitogen-activated protein kinase 1 and 3 (ERK2 and ERK1) (Mus musculus) (UniProt P63085+Q63844); assay: Inhibition of LPS-induced ERK1/2 phosphorylation in mouse BV2 cells up to 10 uM preincubated for 30 mins followed by LPS-stimulation for 16 hrs by Western blot analysis; type: cell-based; method in brief: as §2
[9] = species: Mus musculus; assay: Inhibition of LPS-induced JNK phosphorylation in mouse BV2 cells up to 10 uM preincubated for 30 mins followed by LPS-stimulation for 16 hrs by Western blot analysis; type: cell-based; method in brief: as §2
[10] = target: MAP kinase p38 (Mus musculus) (UniProt P47811+O08911+Q9WUI1+Q9Z1B7); assay: Inhibition of LPS-induced p38 phosphorylation in mouse BV2 cells up to 10 uM preincubated for 30 mins followed by LPS-stimulation for 16 hrs by Western blot analysis; type: cell-based; method in brief: as §2
[11] = Anti-inflammatory activity in LPS-induced mouse N9 cells assessed as reduction in IL-1beta production pretreated for 18 hrs followed LPS stimulation and measured after 48 hrs by ELISA; type: functional, cell-based

Sequence of Transcription factor p65 (Mus musculus) (Q04207 whole entry): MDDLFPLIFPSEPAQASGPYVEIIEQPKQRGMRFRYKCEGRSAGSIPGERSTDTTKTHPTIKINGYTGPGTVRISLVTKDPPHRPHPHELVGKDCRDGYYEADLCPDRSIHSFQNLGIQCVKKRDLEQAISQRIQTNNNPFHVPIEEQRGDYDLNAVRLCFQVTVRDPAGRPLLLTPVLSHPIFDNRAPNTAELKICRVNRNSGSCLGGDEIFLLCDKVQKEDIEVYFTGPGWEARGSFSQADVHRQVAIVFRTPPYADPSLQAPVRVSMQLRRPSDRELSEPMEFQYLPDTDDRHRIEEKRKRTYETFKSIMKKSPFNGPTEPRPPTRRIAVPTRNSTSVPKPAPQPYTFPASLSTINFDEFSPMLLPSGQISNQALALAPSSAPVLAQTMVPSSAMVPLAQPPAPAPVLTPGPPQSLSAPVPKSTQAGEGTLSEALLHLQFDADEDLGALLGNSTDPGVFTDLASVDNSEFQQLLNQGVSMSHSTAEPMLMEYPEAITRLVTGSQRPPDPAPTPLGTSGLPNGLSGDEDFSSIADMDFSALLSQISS
Sequence of Mitogen-activated protein kinase 1 and 3 (ERK2 and ERK1) (Mus musculus) (P63085 whole entry, looked up): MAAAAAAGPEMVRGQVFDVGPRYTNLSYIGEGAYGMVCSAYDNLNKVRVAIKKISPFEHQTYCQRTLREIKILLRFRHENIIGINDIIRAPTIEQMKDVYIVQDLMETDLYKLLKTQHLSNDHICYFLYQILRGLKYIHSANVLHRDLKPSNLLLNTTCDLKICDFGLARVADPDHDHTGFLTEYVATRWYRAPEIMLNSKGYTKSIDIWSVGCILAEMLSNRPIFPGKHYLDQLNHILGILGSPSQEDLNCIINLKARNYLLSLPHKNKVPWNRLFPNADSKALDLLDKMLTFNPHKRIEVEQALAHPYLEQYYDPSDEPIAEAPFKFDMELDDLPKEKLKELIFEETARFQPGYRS
Sequence of Mitogen-activated protein kinase 1 and 3 (ERK2 and ERK1) (Mus musculus) (Q63844 whole entry, looked up): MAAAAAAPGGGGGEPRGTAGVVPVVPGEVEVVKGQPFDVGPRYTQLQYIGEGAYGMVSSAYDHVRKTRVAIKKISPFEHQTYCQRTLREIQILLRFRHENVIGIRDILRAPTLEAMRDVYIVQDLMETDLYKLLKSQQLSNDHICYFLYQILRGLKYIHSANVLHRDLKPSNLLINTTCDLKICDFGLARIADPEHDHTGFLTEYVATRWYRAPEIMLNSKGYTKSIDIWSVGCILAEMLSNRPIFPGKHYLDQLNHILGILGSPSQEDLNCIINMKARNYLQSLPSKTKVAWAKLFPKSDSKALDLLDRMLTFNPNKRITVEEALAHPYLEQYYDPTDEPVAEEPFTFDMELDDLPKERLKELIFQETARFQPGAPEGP

Row | SMILES | IC50 [1] [µM] | IC50 [2] [µM] | IC50 [3] [µM] | Papp at 10 h [4] [×10⁻⁶ cm/s] | inhibition [6] | inhibition [7] | inhibition [8] | inhibition [10] | IC50 [11] [µM] | inhibition [5] | inhibition [9]
1 | COc1ccc(/C=C(/C(=O)N2CCN(c3ncccn3)CC2)c2ccc(F)cc2)cc1 | 23.1 | 41.3 | 42.9 | 10.5 | – | – | – | – | – | – | –
2 | COc1ccc(/C=C(/C(=O)N2CCN(c3ncccn3)CC2)c2cccc(C(F)(F)F)c2)cc1 | 22.4 | 26.5 | 15.2 | 14.7 | – | – | – | – | – | – | –
3 | O=C(/C(=C/c1ccc(Cl)cc1)c1ccccc1)N1CCN(c2ncccn2)CC1 | > 50 | > 50 | > 50 | 7.4 | – | – | – | – | – | – | –
4 | O=C(/C(=C/c1ccccc1)c1ccccc1)N1CCN(c2ncccn2)CC1 | 17.8 | 35.4 | > 50 | 14.3 | – | – | – | – | – | – | –
5 | Cc1cc(-c2ccccc2)nnc1C(=O)N1CCN(c2ncccn2)CC1 | – | – | – | – | – | – | – | – | 0.0034 | – | –
6 | COc1ccc(O)c(/C=C(/C(=O)N2CCN(c3ncccn3)CC2)c2ccccc2)c1 | 48.1 | 36.4 | 11.4 | 14.1 | – | – | – | – | – | – | –
7 | O=C(/C(=C/c1ccc(F)cc1)c1cccc(C(F)(F)F)c1)N1CCN(c2ncccn2)CC1 | 15.6 | 19.8 | 31.2 | 12.3 | – | – | – | – | – | – | –
8 | COc1ccc(O)c(/C=C(/C(=O)N2CCN(c3ncccn3)CC2)c2cccc(C(F)(F)F)c2)c1 | 42.6 | > 50 | > 50 | 12.7 | – | – | – | – | – | – | –
9 | O=C(/C(=C/c1ccccc1Cl)c1cccc(C(F)(F)F)c1)N1CCN(c2ncccn2)CC1 | 19.9 | 25.1 | 18.4 | 15.1 | – | – | – | – | – | – | –
10 | O=C(/C(=C/c1ccc(Cl)cc1)c1ccc(F)cc1)N1CCN(c2ncccn2)CC1 | 25.1 | 17.8 | 36.4 | 7.8 | – | – | – | – | – | – | –
11 | O=C(/C(=C/c1ccc(Cl)cc1)c1cccc(C(F)(F)F)c1)N1CCN(c2ncccn2)CC1 | 26.9 | 43.1 | 21.9 | 5.1 | – | – | – | – | – | – | –
12 | O=C(/C(=C/c1cccc(Cl)c1)c1cccc(C(F)(F)F)c1)N1CCN(c2ncccn2)CC1 | 37.2 | 26.7 | 15.2 | 10.7 | – | – | – | – | – | – | –
13 | O=C(/C(=C/c1ccccc1)c1cccc(C(F)(F)F)c1)N1CCN(c2ncccn2)CC1 | 39.8 | > 50 | 25.3 | 7.2 | – | – | – | – | – | – | –
14 | COc1ccccc1/C=C(/C(=O)N1CCN(c2ncccn2)CC1)c1cccc(C(F)(F)F)c1 | 31.7 | 34.7 | 41.2 | 9.7 | – | – | – | – | – | – | –
15 | COc1ccc(O)c(/C=C(/C(=O)N2CCN(c3ncccn3)CC2)c2ccc(F)cc2)c1 | 46.8 | > 50 | > 50 | 6.4 | – | – | – | – | – | – | –
16 | O=C(/C(=C/c1ccc(F)cc1)c1ccc(F)cc1)N1CCN(c2ncccn2)CC1 | > 50 | 37.5 | 25.7 | 14.3 | – | – | – | – | – | – | –

Continued by falling IC50 [1], values first:

Row | IC50 [1] [µM] | IC50 [2] [µM] | IC50 [3] [µM] | Papp at 10 h [4] [×10⁻⁶ cm/s] | inhibition [6] | inhibition [7] | inhibition [8] | inhibition [10] | IC50 [11] [µM] | SMILES | inhibition [5] | inhibition [9]
17 | 14.9 | 21.6 | 11.3 | 8.2 | – | – | – | – | – | O=C(/C(=C/c1ccc(C(F)(F)F)cc1)c1ccccc1)N1CCN(c2ncccn2)CC1 | – | –
18 | 12.6 | 16.2 | 7.8 | 11.2 | – | – | – | – | – | O=C(/C(=C/c1cccc(Cl)c1)c1ccccc1)N1CCN(c2ncccn2)CC1 | – | –
19 | 11.1 | 9.5 | 8.7 | 1.1 | – | – | – | – | – | Oc1ccc(/C=C/c2cc(O)cc(O)c2)cc1 [RESVERATROL] | – | –
20 | 11 | 9.4 | 11.9 | 9.4 | – | – | – | – | – | O=C(/C(=C/c1cccc(Cl)c1)c1ccc(F)cc1)N1CCN(c2ncccn2)CC1 | – | –
21 | 10.1 | 17.6 | 9.3 | 9.4 | – | – | – | – | – | O=C(/C(=C/c1ccccc1Cl)c1ccccc1)N1CCN(c2ncccn2)CC1 | – | –
22 | 9.9 | 23.7 | 18.4 | 13.8 | – | – | – | – | – | COc1ccccc1/C=C(/C(=O)N1CCN(c2ncccn2)CC1)c1ccc(F)cc1 | – | –
23 | 9.5 | 16.9 | 3.4 | 10.3 | – | – | – | – | – | COc1ccc(/C=C(/C(=O)N2CCN(c3ncccn3)CC2)c2ccccc2)cc1 | – | –
24 | 8.1 | 15.2 | 10.2 | 11.2 | – | – | – | – | – | O=C(/C(=C/c1ccccc1)c1ccc(F)cc1)N1CCN(c2ncccn2)CC1 | – | –
25 | 7.9 | 21.3 | 31.6 | 12.3 | – | – | – | – | – | COc1ccccc1/C=C(/C(=O)N1CCN(c2ncccn2)CC1)c1ccccc1 | – | –
26 | 7.9 | 5.9 | 2.4 | 14.9 | – | – | – | – | – | O=C(/C(=C/C=C/c1ccccc1)c1ccc(F)cc1)N1CCN(c2ncccn2)CC1 | – | –
27 | 7.3 | 10.9 | 5.2 | 11.3 | – | – | – | – | – | O=C(/C(=C/c1ccccc1Cl)c1ccc(F)cc1)N1CCN(c2ncccn2)CC1 | – | –
28 | 6.5 | 6.9 | 4.2 | 9.3 | – | – | – | – | – | O=C(/C(=C/c1ccc(C(F)(F)F)cc1)c1cccc(C(F)(F)F)c1)N1CCN(c2ncccn2)CC1 | – | –
29 | 3 | 6.6 | 8.9 | 7.6 | – | – | – | – | – | O=C(/C(=C/c1ccc(C(F)(F)F)cc1)c1ccc(F)cc1)N1CCN(c2ncccn2)CC1 | – | –
30 | 1 | 2.6 | 0.5 | 12.6 | inactive | inactive | Active | Active | – | O=C(/C(=C/C=C/c1ccccc1)c1cccc(C(F)(F)F)c1)N1CCN(c2ncccn2)CC1 | Dose-dependent effect | Active
